Source: ChEMBL document CHEMBL4043283, “Discovery and Preclinical Development of IIIM-290, an Orally Active Potent Cyclin-Dependent Kinase Inhibitor” (J Med Chem, 2018)

Assays:
Homo sapiens = species: Homo sapiens; test: Selectivity ratio of IC50 for CDK2/cyclin A (unknown origin) to IC50 for CDK9/cyclin T1 (unknown origin)
PC-3 [1] = test: Growth inhibition of human PC3 cells after 48 hrs by MTT assay; type: functional; conditions: PC-3, 48 h
Method in brief: (§1)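 Cancer cell lines sourced from the National Cancer Institute (USA). Cells kept in appropriate growth medium at 37 °C, 95% humidity, 5% CO2. Antiproliferation read by tetrazolium (MTT) assay. GI50 values were determined only for compounds selected after an initial single-concentration screen.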

MCF7 [2] = test: Growth inhibition of human MCF7 cells after 48 hrs by MTT assay; type: functional; conditions: MCF7, 48 h; method in brief: as §1
[3] = biological target: CDK9/cyclin T1 (Homo sapiens) (UniProt O60563+P50750); test: Inhibition of CDK9/cyclin T1 (unknown origin) at 0.5 uM using YSPTSPSYSPTSPSYSPTSPKKK as substrate after 30 mins in presence of [33P]-gamma-ATP by filter binding assay relative to control; type: protein-complex assay
MIA PaCa-2 [4] = test: Growth inhibition of human MIAPaCa2 cells at 10 uM after 48 hrs by MTT assay relative to control; type: functional; conditions: MIA PaCa-2, 48 h, read-out: GI
Method in brief: (§2)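 Single-concentration primary screen at 10 μM by MTT assay. Cells were NCI-sourced cancer lines grown in appropriate medium at 37 °C, 95% humidity, 5% CO2. Growth inhibition is expressed relative to control.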

HL-60 [5] = test: Growth inhibition of human HL60 cells after 48 hrs by MTT assay; type: functional; conditions: HL-60, 48 h; method in brief: as §1
MCF7 [6] = test: Growth inhibition of human MCF7 cells at 10 uM after 48 hrs by MTT assay relative to control; type: functional; conditions: MCF7, 48 h, read-out: GI; method in brief: as §2
Caco-2 [7] = test: Growth inhibition of human Caco2 cells after 48 hrs by MTT assay; type: functional; conditions: Caco-2, 48 h; method in brief: as §1
MIA PaCa-2 [8] = test: Growth inhibition of human MIAPaCa2 cells after 48 hrs by MTT assay; type: functional; conditions: MIA PaCa-2, 48 h; method in brief: as §1
HL-60 [9] = test: Growth inhibition of human HL60 cells at 10 uM after 48 hrs by MTT assay relative to control; type: functional; conditions: HL-60, 48 h, read-out: GI; method in brief: as §2
CDK2/Cyclin A2 = CDK2/Cyclin A2 (Homo sapiens, UniProt P24941); test: Inhibition of CDK2/cyclin A (unknown origin) using histone H1 as substrate after 30 mins in presence of [33P]-gamma-ATP by filter binding assay; type: protein-complex assay
[10] = biological target: CDK2/Cyclin A2 (Homo sapiens) (UniProt P24941+P20248); test: Inhibition of CDK2/cyclin A (unknown origin) at 0.5 uM using histone H1 as substrate after 30 mins in presence of [33P]-gamma-ATP by filter binding assay relative to control; type: protein-complex assay
Caco-2 [11] = test: Growth inhibition of human Caco2 cells at 10 uM after 48 hrs by MTT assay relative to control; type: functional; conditions: Caco-2, 48 h, read-out: GI; method in brief: as §2
PC-3 [12] = test: Growth inhibition of human PC3 cells at 10 uM after 48 hrs by MTT assay relative to control; type: functional; conditions: PC-3, 48 h, read-out: GI; method in brief: as §2
CDK9/cyclin T1 = CDK9/cyclin T1 (Homo sapiens, UniProt P50750); test: Inhibition of CDK9/cyclin T1 (unknown origin) using YSPTSPSYSPTSPSYSPTSPKKK as substrate after 30 mins in presence of [33P]-gamma-ATP by filter binding assay; type: protein-complex assay
CDK9/cyclin T1, sequence (O60563 whole entry): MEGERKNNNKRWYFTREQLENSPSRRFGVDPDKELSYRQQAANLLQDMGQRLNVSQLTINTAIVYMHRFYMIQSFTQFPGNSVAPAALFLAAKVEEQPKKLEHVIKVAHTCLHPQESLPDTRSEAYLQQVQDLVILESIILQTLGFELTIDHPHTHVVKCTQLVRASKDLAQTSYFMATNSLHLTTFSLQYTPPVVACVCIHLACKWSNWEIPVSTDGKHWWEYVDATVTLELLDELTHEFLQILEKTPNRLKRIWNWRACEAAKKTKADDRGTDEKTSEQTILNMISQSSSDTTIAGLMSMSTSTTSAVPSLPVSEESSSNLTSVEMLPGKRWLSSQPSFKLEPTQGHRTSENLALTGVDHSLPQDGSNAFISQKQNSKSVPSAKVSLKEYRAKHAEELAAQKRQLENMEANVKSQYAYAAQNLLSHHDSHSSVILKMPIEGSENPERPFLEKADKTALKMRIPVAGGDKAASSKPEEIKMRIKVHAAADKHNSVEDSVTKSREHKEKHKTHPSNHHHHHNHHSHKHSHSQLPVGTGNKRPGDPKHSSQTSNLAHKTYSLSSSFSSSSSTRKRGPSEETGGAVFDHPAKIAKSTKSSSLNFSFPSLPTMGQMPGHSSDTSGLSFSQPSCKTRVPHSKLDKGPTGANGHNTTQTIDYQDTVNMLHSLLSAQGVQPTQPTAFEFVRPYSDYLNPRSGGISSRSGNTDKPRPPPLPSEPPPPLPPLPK
CDK9/cyclin T1, sequence (P50750 whole entry): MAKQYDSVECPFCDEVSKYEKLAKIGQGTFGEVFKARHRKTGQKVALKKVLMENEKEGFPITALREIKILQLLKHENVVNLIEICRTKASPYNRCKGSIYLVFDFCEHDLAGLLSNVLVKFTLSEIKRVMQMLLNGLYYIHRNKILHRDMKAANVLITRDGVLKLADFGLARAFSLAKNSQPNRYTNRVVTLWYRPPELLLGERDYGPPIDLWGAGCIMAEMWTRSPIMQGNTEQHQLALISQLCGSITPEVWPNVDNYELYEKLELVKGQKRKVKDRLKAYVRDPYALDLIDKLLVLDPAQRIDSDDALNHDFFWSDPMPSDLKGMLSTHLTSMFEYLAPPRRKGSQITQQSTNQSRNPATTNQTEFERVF

MIA PaCa-2 [13] = test: Induction of apoptosis in human MIAPaCa2 cells at 2 uM after 24 hrs by propidium iodide staining-based flow cytometric method relative to control; type: functional
MIA PaCa-2 [14] = test: Cell cycle arrest in human MIAPaCa2 cells assessed as accumulation at S phase at 2 uM after 24 hrs by propidium iodide staining-based flow cytometric method (reference value: 33%); type: functional
MIA PaCa-2 [15] = test: Cell cycle arrest in human MIAPaCa2 cells assessed as accumulation at G1 phase at 2 uM after 24 hrs by propidium iodide staining-based flow cytometric method (reference value: 36%); type: functional
MIA PaCa-2 [16] = test: Cell cycle arrest in human MIAPaCa2 cells assessed as accumulation at G2 phase at 2 uM after 24 hrs by propidium iodide staining-based flow cytometric method (reference value: 30%); type: functional

Row | Ratio IC50 (Homo sapiens) | GI50 (PC-3 [1]) [µM] | GI50 (MCF7 [2]) [µM] | inhibition [3] [%] | GI50 (HL-60 [5]) [µM] | GI50 (Caco-2 [7]) [µM] | GI50 (MIA PaCa-2 [8]) [µM] | IC50 (CDK2/Cyclin A2) [µM] | inhibition [10] [%] | IC50 (CDK9/cyclin T1) [µM] | SMILES | inhibition of growth at 10 µM (MIA PaCa-2 [4]) [%] | inhibition of growth at 10 µM (MCF7 [6]) [%] | inhibition of growth at 10 µM (HL-60 [9]) [%] | inhibition of growth at 10 µM (Caco-2 [11]) [%] | inhibition of growth at 10 µM (PC-3 [12]) [%] | Activity (MIA PaCa-2 [13]) [%] | Activity (MIA PaCa-2 [14]) [%] | Activity (MIA PaCa-2 [15]) [%] | Activity (MIA PaCa-2 [16]) [%]
1 | 52 | 2 | 8 | 92 | 3 | 8 | 1 | 0.608 | 42 | 0.0115 | CN1CC[C@H](c2c(O)cc(O)c3c(=O)cc(/C=C/c4c(F)c(F)c(F)c(F)c4F)oc23)[C@H](O)C1 | 89 | 64 | 80 | 59 | 82 |  |  |  | 
2 |  | 19 | 28 |  | 10 | 25 | 19 |  |  |  | Cc1cc(=O)c2c(O)cc(O)c([C@H]3CCN(C)C[C@H]3O)c2o1 [ROHITUKINE] | 2 | 15 | 83 | 12 | 33 |  |  |  | 
3 |  | 20 | 8 | 60 | 8 | 7 | 3 | 1.52 | 9 | 0.26 | CN1CC[C@H](c2c(O)cc(O)c3c(=O)cc(/C=C/c4ccccc4F)oc23)[C@H](O)C1 | 60 | 62 | 62 | 68 | 25 |  |  |  | 
4 | 10 | 10 | 2 | 53 | 20 | 9 | 10 | 3 | 5 | 0.28 | CN1CC[C@H](c2c(O)cc(O)c3c(=O)cc(/C=C/c4cccc(Cl)c4)oc23)[C@H](O)C1 | 52 | 82 | 35 | 55 | 53 |  |  |  | 
5 |  | 7 | 3 | 88 | 8 | 8 | 2 | 0.466 | 53 | 0.029 | CN1CC[C@H](c2c(O)cc(O)c3c(=O)cc(/C=C/c4cccc(F)c4)oc23)[C@H](O)C1 | 67 | 83 | 60 | 61 | 67 |  |  |  | 
6 | 10 | 31 | 49 | 71 | 8 | 5.6 | 2 | 3.3 | 2 | 0.31 | CN1CC[C@H](c2c(O)cc(O)c3c(=O)cc(/C=C/c4ccc(Cl)cc4)oc23)[C@H](O)C1 | 88 | 10 | 58 | 70 | 12 |  |  |  | 
7 |  | > 100 | 5 | 80 | 4 | 4 | 4 | 1.8 | 43 | 0.35 | CN1CC[C@H](c2c(O)cc(O)c3c(=O)cc(/C=C/c4c5ccccc5cc5ccccc45)oc23)[C@H](O)C1 | 77 | 78 | 78 | 44 | 75 |  |  |  | 
8 |  | 58 | 31 | 66 | 1 | 3.7 | 2 | 0.925 | 5.2 | 0.066 | CN1CC[C@H](c2c(O)cc(O)c3c(=O)cc(/C=C/c4ccccc4)oc23)[C@H](O)C1 | 87 | 8 | 91 | 72 | 10 |  |  |  | 
9 |  |  |  | 29 |  |  |  |  | 0 |  | Cc1oc2c([C@H]3CCN(C)C[C@H]3O)c(O)cc(O)c2c(=O)c1C(O)c1ccccc1Br (stereo partly drawn) | 10 | 21 | 52 | 7 | 45 |  |  |  | 
10 |  |  |  | 0 |  |  |  |  | 10 |  | COc1ccc(COc2cc(O)c3c(=O)cc(C)oc3c2[C@H]2CCN(C)C[C@H]2O)cc1 | 15 | 16 | 23 | 8 | 35 |  |  |  | 
11 | 10 | 17 | 9 | 75 | 9 | 9 | 8 | 1.41 | 10 | 0.16 | CN1CC[C@H](c2c(O)cc(O)c3c(=O)cc(/C=C/c4ccccc4Cl)oc23)[C@H](O)C1 | 59 | 63 | 61 | 65 | 22 |  |  |  | 
12 |  |  |  | 0 |  |  |  |  | 5 |  | CCOC(=O)N1CCN(Cc2c(O)c([C@H]3CCN(C)C[C@H]3O)c3oc(C)cc(=O)c3c2O)CC1 | 4 | 31 | 16 | 18 | 1 |  |  |  | 
13 |  |  |  | 5 |  |  |  |  | 0 |  | Cc1cc(=O)c2c(O)c(CN3CCCC3CO)c(O)c([C@H]3CCN(C)C[C@H]3O)c2o1 (stereo partly drawn) | 13 | 22 | 33 | 19 | 15 |  |  |  | 
14 |  |  |  | 8 |  |  |  |  | 7 |  | Cc1cc(=O)c2c(O)cc(OC/C=C/c3ccccc3)c([C@H]3CCN(C)C[C@H]3O)c2o1 | 11 | 7 | 21 | 9 | 18 |  |  |  | 
15 |  |  |  | 0 |  |  |  |  | 17 |  | Cc1cc(=O)c2c(O)c(CN3CCCC3C(=O)O)c(O)c([C@H]3CCN(C)C[C@H]3O)c2o1 (stereo partly drawn) | 10 | 21 | 16 | 30 | 0 |  |  |  | 
16 |  |  |  | 11 |  |  |  |  | 5 |  | CCCCCCCCCC/C=C/c1c(C)oc2c([C@H]3CCN(C)C[C@H]3O)c(O)cc(O)c2c1=O | 4 | 7 | 9 | 10 | 0 |  |  |  | 
17 |  |  |  | 0 |  |  |  |  | 0 |  | Cc1oc2c([C@H]3CCN(C)C[C@H]3O)c(O)cc(O)c2c(=O)c1C(O)c1c(Cl)cccc1Cl (stereo partly drawn) | 0 | 33 | 14 | 24 | 0 |  |  |  | 
18 |  |  |  | 0 |  |  |  |  | 0 |  | Cc1oc2c([C@H]3CCN(C)C[C@H]3O)c(O)cc(O)c2c(=O)c1C(O)c1cccc(Cl)c1Cl (stereo partly drawn) | 2 | 7 | 12 | 3 | 20 |  |  |  | 
19 |  |  |  |  |  |  |  |  |  |  | CC[C@@]1(O)C(=O)OCc2c1cc1n(c2=O)Cc2cc3ccccc3nc2-1 [CAMPTOTHECIN] |  |  |  |  |  | 3.3 | 26 | 42 | 31
